For experiment [1], the target named is T1, Adenosine receptor A2b (Homo sapiens) (UniProt P29275).
T1 sequence (whole entry): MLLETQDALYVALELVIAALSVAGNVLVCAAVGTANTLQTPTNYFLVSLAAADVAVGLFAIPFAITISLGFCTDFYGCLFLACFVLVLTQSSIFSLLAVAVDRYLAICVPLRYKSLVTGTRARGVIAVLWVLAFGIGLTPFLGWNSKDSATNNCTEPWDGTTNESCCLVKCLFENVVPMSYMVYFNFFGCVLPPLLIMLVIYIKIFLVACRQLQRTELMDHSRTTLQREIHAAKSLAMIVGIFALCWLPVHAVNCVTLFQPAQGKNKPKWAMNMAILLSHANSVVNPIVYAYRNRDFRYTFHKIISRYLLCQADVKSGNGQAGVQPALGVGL
In words: Displacement of [3H]MRS1754 from human adenosine A2B receptor expressed in CHO cells at 10 uM. The experiment is classed as cell-based. An outline of the steps:
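CHO membranes expressing human A2B (20 µg protein) with ~1.2 nM [3H]MRS1754 and 10 µM test ligand, 60 min at 25 °C, in 50 mM Tris-HCl pH 7.4 with 0.1% CHAPS. Nonspecific binding with 1 mM NECA. Filtration, then scintillation counting.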
Background: In a radioligand displacement assay an active substance lowers the binding of a labelled ligand.

Experiment [2] addresses Adenosine receptor A2a (Homo sapiens) (UniProt P29274). In words: Displacement of [3H]ZM241385 from human adenosine A2A receptor expressed in HEK293 cells at 10 uM. The experiment is classed as cell-based. The method in brief:
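HEK293 membranes with human A2A (30 µg protein) incubated 120 min at 25 °C in 50 mM Tris-HCl pH 7.4 with ~1.7 nM [3H]ZM241385 and 10 µM test ligand. Nonspecific binding defined by 100 µM CGS 21680. Filtration, then liquid scintillation counting.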

Experiment [3] addresses T2, Adenosine receptor A1 (Homo sapiens) (UniProt P30542).
T2 sequence (whole entry): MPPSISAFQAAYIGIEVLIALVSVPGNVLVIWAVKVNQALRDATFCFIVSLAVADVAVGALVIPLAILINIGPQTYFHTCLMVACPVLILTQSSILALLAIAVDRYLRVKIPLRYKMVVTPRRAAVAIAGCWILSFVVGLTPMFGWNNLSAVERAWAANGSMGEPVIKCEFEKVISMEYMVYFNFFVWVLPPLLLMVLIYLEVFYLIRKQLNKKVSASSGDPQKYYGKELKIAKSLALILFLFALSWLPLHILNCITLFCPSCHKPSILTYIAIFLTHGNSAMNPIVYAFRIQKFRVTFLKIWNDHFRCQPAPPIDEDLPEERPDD
In words: Displacement of [125I]AB-MECA from human adenosine A1 receptor expressed in CHO cells at 10 uM. Format: cell-based. The method in brief:
(§1)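 Equilibrium binding on CHO membranes with human A1 (20 µg protein, 60 min) or A3 (10 µg, 120 min) at 25 °C. Buffer 50 mM Tris-HCl pH 8.0, 10 mM MgCl2, 1 mM EDTA, 0.01% CHAPS. Test ligand 10 µM with ~0.1 nM 125I-AB-MECA. Nonspecific binding with 10 µM DPCPX (A1) or 100 µM R-PIA (A3). Filtration, then γ-counting.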

In experiment [4] the target is T2, Adenosine receptor A1 (Homo sapiens). Briefly: Binding affinity to human adenosine A1 receptor expressed in CHO cells assessed as enhancement of DPCPX-induced displacement of [125I]AB-MECA from receptor at 10 uM after 90 mins relative to control. Format: cell-based. An outline of the steps: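 CHO membranes expressing human A1 (20 µg) or A3 (10 µg) preincubated with ~0.1 nM 125I-AB-MECA at 25 °C, 60 min (A1) or 120 min (A3), in 50 mM Tris-HCl pH 8.0, 10 mM MgCl2, 1 mM EDTA, 0.01% CHAPS. Dissociation started with 10 µM DPCPX (A1) or 10 µM Cl-IB-MECA (A3), with or without modulator. Bound ligand read at 90 min (A1) or 120 min (A3); control = 100%. Two assays in duplicate.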

Experiment [5] concerns the target T3, Adenosine receptor A3 (Homo sapiens) (UniProt P0DMS8).
T3 sequence (whole entry): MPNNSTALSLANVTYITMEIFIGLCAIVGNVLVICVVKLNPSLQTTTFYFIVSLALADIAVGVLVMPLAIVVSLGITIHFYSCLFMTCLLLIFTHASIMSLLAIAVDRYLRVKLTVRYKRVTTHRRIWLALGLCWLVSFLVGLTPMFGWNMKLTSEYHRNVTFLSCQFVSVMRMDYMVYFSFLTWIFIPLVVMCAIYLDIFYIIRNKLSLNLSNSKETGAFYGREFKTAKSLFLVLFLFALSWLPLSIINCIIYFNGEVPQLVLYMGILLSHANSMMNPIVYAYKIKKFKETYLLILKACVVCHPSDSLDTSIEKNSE
In words: Binding affinity to human adenosine A3 receptor expressed in CHO cells assessed as enhancement of C1IB-MECA-induced displacement of [125I]AB-MECA from receptor at 10 uM after 120 mins relative to control.

The target of experiment [6] is T3, Adenosine receptor A3 (Homo sapiens). Briefly: Displacement of [125I]AB-MECA from human adenosine A3 receptor expressed in CHO cells at 10 uM. The experiment is classed as cell-based. The method in brief:
as §1

For experiment [7] the target is unchanged. Briefly: Intrinsic activity at human adenosine A3 receptor expressed in CHO cells assessed as increase in C1IB-MECA-stimulated inhibition of forskolin-induced cAMP release at 10 uM by TR-FRET assay. Format: functional, cell-based. An outline of the steps:
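Forskolin-stimulated cAMP in CHOhA3 cells (~5000/well). Cl-IB-MECA concentration range given with or without 10 µM modulator in stimulation buffer (PBS, 5 mM Hepes pH 7.4, 0.1% BSA, 50 µM rolipram, 50 µM cilostamide), 15 min at room temperature. Forskolin 1 µM added, 30 min at room temperature. TR-FRET cAMP read-out. 100% = cAMP with 10 µM Cl-IB-MECA, 0% = forskolin alone. Three assays in duplicate.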
A general note: In TR-FRET formats the signal depends on donor and acceptor labels being close together.

The structures appear in SMILES notation.

Chain of Adenosine receptor A2a (Homo sapiens) (P29274 whole entry): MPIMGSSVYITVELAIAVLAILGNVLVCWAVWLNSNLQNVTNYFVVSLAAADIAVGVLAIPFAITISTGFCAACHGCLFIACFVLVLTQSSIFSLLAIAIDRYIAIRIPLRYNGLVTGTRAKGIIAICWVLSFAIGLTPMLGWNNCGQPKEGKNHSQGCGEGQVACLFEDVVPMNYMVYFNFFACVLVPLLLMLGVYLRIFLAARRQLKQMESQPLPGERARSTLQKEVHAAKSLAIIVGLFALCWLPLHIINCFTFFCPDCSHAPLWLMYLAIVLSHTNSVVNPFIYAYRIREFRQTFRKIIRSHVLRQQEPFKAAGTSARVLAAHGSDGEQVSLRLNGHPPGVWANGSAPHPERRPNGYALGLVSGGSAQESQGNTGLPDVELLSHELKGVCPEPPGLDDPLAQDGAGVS

Consider `O=C(Nc1cc(Nc2ccc(Cl)c(Cl)c2)nc2ccccc12)c1ccccc1`, for which the Activity in experiment [1] is 37%; in experiment [2] it was -20%; in experiment [3], 23%; in experiment [4], 102%; in experiment [5], 112%; in experiment [6], 11%.

As for `Cc1ccc(Nc2cc(NC(=O)C3CCCCC3)c3ccccc3n2)cc1`, the Activity in experiment [1] was 64%; in experiment [2], -3%; in experiment [3], 63%; in experiment [4], 121%; in experiment [5], 220%; in experiment [6], -3%.

As to `O=C(Nc1cc(Nc2ccccc2)nc2ccccc12)c1ccco1`, the Activity in experiment [1] was 60%; in experiment [2] it was 95%; in experiment [3] it was 73%; in experiment [4], 68%; in experiment [5], 100%; in experiment [6], 92%.

Consider `O=C(Nc1cc(Nc2ccccc2)nc2ccccc12)C1CCC1`, for which the Activity in experiment [1] stood at 66%; in experiment [2], 79%; in experiment [3], 76%; in experiment [4], 79%; in experiment [5], 119%; in experiment [6], 73%.

As for `Clc1ccc(Nc2nc3ccccc3c3nc(C4CCCCC4)[nH]c23)cc1Cl`, the Activity is 41% in experiment [1]; 16% in experiment [2]; 39% in experiment [3]; 120% in experiment [4]; 229% in experiment [5]; 3% in experiment [6]. Further, the Emax – broadly, the size of the effect at its maximum, as opposed to the concentration needed – in experiment [7] was 286%.

For the compound `O=C(Nc1cc(Nc2ccc(Cl)c(Cl)c2)nc2ccccc12)C1CCCCC1`, the Activity in experiment [1] was 17%; in experiment [2], -19%; in experiment [3] it was 12%; in experiment [4] it was 94%; in experiment [5], 249%; in experiment [6], 12%. Moreover, the Emax in experiment [7] came out at 223%.

`O=C(Nc1cc(Nc2ccc3c(c2)CCC3)nc2ccccc12)C1CCCCC1`: the Activity worked out at 42% in experiment [1]; 19% in experiment [2]; 20% in experiment [3]; 118% in experiment [4]; 217% in experiment [5]; 10% in experiment [6].

For `O=C(Nc1cc(NCc2ccccc2)nc2ccccc12)C1CCCC1`, the Activity in experiment [1] is 28%; in experiment [2], 49%; in experiment [3], 34%; in experiment [4] it was 77%; in experiment [5], 107%; in experiment [6], 34%.

For the compound `Cc1ccc(Nc2cc(NC(=O)C3CCCC3)c3ccccc3n2)cc1`, the Activity in experiment [1] was found to be 63%; in experiment [2], 35%; in experiment [3], 52%; in experiment [4], 115%; in experiment [5] it was 165%; in experiment [6], 27%.

On to `O=C(Nc1cc(Nc2ccccc2)nc2ccccc12)C1CCCC1`, for which the Activity was found to be 61% in experiment [1]; 34% in experiment [2]; 49% in experiment [3]; 104% in experiment [4]; 145% in experiment [5]; 33% in experiment [6].

Consider `O=C(Nc1cc(Nc2ccc3c(c2)CCC3)nc2ccccc12)C1CCCC1`, for which the Activity in experiment [1] turned out to be 62%; in experiment [2], 14%; in experiment [3] it was 47%; in experiment [4] it was 90%; in experiment [5] it was 147%; in experiment [6], 36%.

`O=C(Nc1cc(Nc2ccc(Cl)c(Cl)c2)nc2ccccc12)c1ccco1`: the Activity in experiment [1] was 13%; in experiment [2] it was 10%; in experiment [3], 11%; in experiment [4] it was 69%; in experiment [5], 96%; in experiment [6] it was 15%.

Consider `O=C(Nc1cc(Nc2ccccc2)nc2ccccc12)C1CCCCC1`, for which the Activity stood at 26% in experiment [1]; 5% in experiment [2]; 17% in experiment [3]; 70% in experiment [4]; 210% in experiment [5]; 21% in experiment [6].

Regarding `COc1ccc(Nc2cc(NC(=O)C3CCCC3)c3ccccc3n2)cc1`, the Activity stood at 35% in experiment [1]; 19% in experiment [2]; 24% in experiment [3]; 94% in experiment [4]; 134% in experiment [5]; 9% in experiment [6].

Turning to `O=C(Nc1cc(Nc2ccc3cn[nH]c3c2)nc2ccccc12)C1CCCC1`, the Activity came out at 90% in experiment [1]; 56% in experiment [2]; 61% in experiment [3]; 72% in experiment [4]; 102% in experiment [5]; 52% in experiment [6].

`O=C(Nc1cc(Nc2ccc(Cl)c(Cl)c2)nc2ccccc12)C1CCCC1`: the Activity was -50% in experiment [1]; -74% in experiment [2]; 17% in experiment [3]; 125% in experiment [4]; 169% in experiment [5]; 26% in experiment [6].

For `O=C(Nc1cc(Nc2ccc(Cl)c(Cl)c2)nc2ccccc12)C1CCC1`, the Activity in experiment [1] came out at 51%; in experiment [2] it was 38%; in experiment [3], 22%; in experiment [4], 72%; in experiment [5], 149%; in experiment [6], 41%.

As for `O=C(Nc1cc(Nc2ccccc2)nc2ccccc12)c1ccccc1`, the Activity in experiment [1] worked out at 76%; in experiment [2], 75%; in experiment [3], 64%; in experiment [4], 77%; in experiment [5], 100%; in experiment [6] it was 46%.

For `O=C(Nc1cc(NC2CCCC2)nc2ccccc12)C1CCCC1`, the Activity in experiment [1] stood at 14%; in experiment [2], 72%; in experiment [3], 80%; in experiment [4] it was 107%; in experiment [5], 114%; in experiment [6] it was 42%.

Values taken from ChEMBL document CHEMBL1140939, “A series of 2,4-disubstituted quinolines as a new class of allosteric enhancers of the adenosine A3 receptor” (J Med Chem, 2009).
